Results from ChEMBL document CHEMBL4229411, “Senolytic activity of piperlongumine analogues: Synthesis and biological evaluation” (Bioorg Med Chem, 2018).
Values belong to the compound of their own block, whether it stands above or below them. Active and inactive are the calls of the source. No cut-off for these calls is given here.

How the values were obtained:
WI-38 [1] = experiment: Induction of apoptosis in ionizing radiation induced human WI38 senescent cells assessed as necrotic cells at 10 uM after 48 hrs by Annexin V-FITC/propidium iodide staining based flow cytometry (reference value: […]); assay type: functional
WI-38 [2] = experiment: Induction of apoptosis in ionizing radiation induced human WI38 senescent cells assessed as live cells at 10 uM after 48 hrs by Annexin V-FITC/propidium iodide staining based flow cytometry (reference value: 87%); assay type: functional
WI-38 [3] = experiment: Induction of apoptosis in ionizing radiation induced human WI38 senescent cells assessed as late apoptotic cells at 10 uM after 48 hrs by Annexin V-FITC/propidium iodide staining based flow cytometry (reference value: […]); assay type: functional
WI-38 [4] = experiment: Induction of apoptosis in ionizing radiation induced human WI38 senescent cells assessed as early apoptotic cells at 10 uM after 48 hrs by Annexin V-FITC/propidium iodide staining based flow cytometry (reference value: […]); assay type: functional
[5] = target: T1, Oxidation resistance protein 1 (Homo sapiens) (UniProt Q8N573); experiment: Induction of OXR1 degradation in ionizing radiation induced human WI38 senescent cells at 5 uM after 24 hrs by Western blot analysis
T1 sequence (whole entry): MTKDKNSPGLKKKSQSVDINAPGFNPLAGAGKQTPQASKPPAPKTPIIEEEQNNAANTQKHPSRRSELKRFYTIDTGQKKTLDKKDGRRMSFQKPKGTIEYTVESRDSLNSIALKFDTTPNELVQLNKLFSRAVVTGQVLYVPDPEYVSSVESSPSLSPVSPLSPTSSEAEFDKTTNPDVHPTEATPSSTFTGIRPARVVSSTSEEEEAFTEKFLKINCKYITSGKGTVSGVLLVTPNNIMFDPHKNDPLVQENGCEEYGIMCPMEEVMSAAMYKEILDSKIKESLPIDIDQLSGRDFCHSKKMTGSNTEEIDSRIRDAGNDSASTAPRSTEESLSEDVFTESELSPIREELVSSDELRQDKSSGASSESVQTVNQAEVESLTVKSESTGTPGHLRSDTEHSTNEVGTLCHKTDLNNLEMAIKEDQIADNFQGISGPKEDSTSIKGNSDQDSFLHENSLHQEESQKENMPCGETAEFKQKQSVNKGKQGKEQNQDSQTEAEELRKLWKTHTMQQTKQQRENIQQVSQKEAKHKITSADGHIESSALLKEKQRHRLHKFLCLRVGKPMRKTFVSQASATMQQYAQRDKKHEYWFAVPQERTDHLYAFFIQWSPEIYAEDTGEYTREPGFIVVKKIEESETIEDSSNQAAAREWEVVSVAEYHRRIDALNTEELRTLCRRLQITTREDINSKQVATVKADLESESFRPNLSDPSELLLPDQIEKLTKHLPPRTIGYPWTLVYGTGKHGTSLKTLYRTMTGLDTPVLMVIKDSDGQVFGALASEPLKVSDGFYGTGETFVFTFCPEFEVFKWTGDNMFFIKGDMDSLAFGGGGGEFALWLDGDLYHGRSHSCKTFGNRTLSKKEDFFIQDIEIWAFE
How it was run: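 Cells were lysed in RIPA buffer with EDTA/EGTA and proteins were transferred to PVDF. Membranes were blocked in 5% nonfat milk/TBST and probed overnight at 4 °C for OXR1 and β-actin. Bands were quantified; mean ± SEM, n = 3.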

WI-38 [6] = experiment: Induction of ROS production in ionizing radiation induced human WI38 senescent cells up to 64 uM after […] by DHR123 dye based flow cytometry; assay type: functional, cell-based
[7] = Toxicity in po dosed mouse; assay type: organism-based; conditions: in vivo
WI-38 [8] = experiment: Senolytic activity against non-senescent human WI38 cells assessed as reduction in cell viability by propidium iodide staining based flow cytometry
How it was run: (§1)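 WI-38 fibroblasts were grown in DMEM/10% FBS with penicillin/streptomycin at 37 °C, 5% CO2. Low-passage cells (<25 passages) served as non-senescent controls.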

[9] = Selectivity index, ratio of EC50 for non-senescent human WI38 cells to EC50 for ionizing radiation induced human WI38 senescent cells; assay type: functional, WI-38
How it was run: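 Human WI-38 fibroblasts were grown in DMEM with 10% FBS and penicillin/streptomycin at 37 °C in 5% CO2. Low-passage cells (<25 passages) served as non-senescent controls. Viability was read by flow cytometry.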

WI-38 [10] = experiment: Senolytic activity against ionizing radiation induced human WI38 senescent cells assessed as reduction in cell viability by propidium iodide staining based flow cytometry; assay type: functional; how it was run: as §1

SMILES: CC(C)[C@H](NC(=O)c1ccc2ccccc2n1)C(=O)N[C@@H](CC(=O)O)C(=O)COc1c(F)cccc1F
Activity (WI-38 [1]): 3.4%
Activity (WI-38 [2]): 80.9%
Activity (WI-38 [3]): 8%
Activity (WI-38 [4]): 7.7%

Activity [5]: Active
SMILES: C=C1CCN(C(=O)/C=C/c2cc(OC)c(OC)c(OC)c2)C1=O

Activity [5]: Active
SMILES: C=C1CCCN(C(=O)/C=C/c2cc(OC)c(OC)c(OC)c2)C1=O

SMILES: COc1cc(/C=C/C(=O)N2CCC=CC2=O)cc(OC)c1OC [PIPLARTINE]
Activity (WI-38 [6]): Active
MTD [7]: > 1000 mg/kg
EC50 (WI-38 [8]): 20.3 µM
Ratio EC50 [9]: 2.5
EC50 (WI-38 [10]): 8 µM
Activity [5]: Active

Activity [5]: Active
SMILES: C=C1CCCCN(C(=O)/C=C/c2cc(OC)c(OC)c(OC)c2)C1=O
